The values that follow come from ChEMBL document CHEMBL3259673, “Campechic acids A and B: anti-invasive polyether polyketides from a soil-derived Streptomyces” (J Nat Prod, 2014).

Data set [1] deals with Micrococcus luteus. As to the kind of experiment: Antimicrobial activity against Micrococcus luteus ATCC 9343 after 20 hrs. The data set is classed as functional. To be noted: ATCC 9343, 20 h. A digest of the protocol:
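Micrococcus luteus was grown 20 h at 30 °C with shaking, then pelleted and suspended in saline at 1 × 10^5 cells/mL. It was then mixed 1:10 with Mueller Hinton broth plus compound in DMSO.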

Data set [2] relates to Escherichia coli. Put plainly: Antimicrobial activity against Escherichia coli NIH-JC2 after 20 hrs. The data set is classed as functional, organism-based. A digest of the protocol:
(§1)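 Broth microdilution. Overnight cultures (20 h, 30 °C, shaken) centrifuged and resuspended in saline at 1 × 10^5 cells/mL, diluted 1:10 into medium with sample in DMSO. C. albicans in yeast nitrogen base + 2% glucose, 30 °C. E. coli in Mueller Hinton broth, 37 °C. Growth read as A650 after 20 h. MIC reported.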

Data set [3] has as its system Candida albicans. Put plainly: Antimicrobial activity against Candida albicans IFO1594 after 20 hrs. The data set is classed as functional, organism-based. A digest of the protocol:
as §1

The nature of data set [4]: Antiinvasive activity against mouse 26-L5 cells after 6 to 8 hrs by matrigel assay. The data set is classed as functional, cell-based. A digest of the protocol: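 Transwell chambers with 8.0-μm polycarbonate filters coated with Matrigel/fibronectin were used. Cells were fixed in methanol and stained with H&E. Non-invaded cells were swabbed off, and cells on the lower surface were counted in five fields per well. IC50 reported.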

The nature of data set [5]: Selectivity index, ratio of IC50 for cytotoxicity against mouse 26-L5 cells to IC50 for antiinvasive activity against mouse 26-L5 cells. The data set is classed as toxicity, cell-based. To be noted: read-out: Ratio IC50.
Data set [6] can be described thus: Cytotoxicity against mouse 26-L5 cells after 24 hrs by crystal violet staining assay. The data set is classed as cell-based. Put shortly:
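Colon 26-L5 cells (5 × 10^3/well) were seeded in RPMI with 1% FCS and graded compound concentrations. They were incubated 24 h at 37 °C under 5% CO2, washed with PBS and fixed in 20% formalin. Cells were stained 30 min with crystal violet, the dye was eluted in 30% acetic acid and A590 was read. IC50 reported.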

Molecules are shown by their SMILES. ≈ marks a conversion by molar mass, not a printed value. Calls of active or inactive are those of the source. The rule behind the calls is not given here.

One may read the MIC as the least concentration at which growth counts as inhibited. A high value points to a need for much substance. Usually IC50 stands for the concentration that gives 50% inhibition. Low readings indicate inhibition by little substance, high ones a need for much substance. For `CC[C@@H](C[C@@H](C)C[C@H](C)C[C@H](C)C(=O)O)C(=O)/C=C(\O)[C@H](C)C[C@H](C)C/C=C/[C@H](C)[C@@H](O)CC1CCC(C)(C2CCC(C)([C@@H](C)O)O2)O1` (stereo partly specified), in data set [1], the MIC was 6.25 µg/mL (≈ 9.2 µM). The result in data set [2] and in data set [3] was inactive. Also, in data set [4], the IC50 was 5.5 nM. Further, the selectivity ratio in data set [5] amounted to 73.
`C[C@H](C/C=C/[C@H](C)[C@@H](O)CC1CCC(C)(C2CCC(C)([C@@H](C)O)O2)O1)C[C@@H](C)/C(O)=C/C(=O)[C@@H](C)C[C@@H](C)C[C@H](C)C[C@H](C)C(=O)O` (stereo partly specified) yielded an MIC in data set [1] of 6.25 µg/mL (≈ 9.4 µM). The result in data set [2] and in data set [3] was inactive. Besides, the results for the concentration for half-maximal inhibition (IC50) in data set [4] and in data set [6] were 300 nM and 4500 nM, respectively. Also, in data set [5], the selectivity ratio was found to be 15.
